Reference: ChEMBL document CHEMBL1129476, “In vivo activity and hydrophobicity of cytostatic aziridinyl quinones” (J Med Chem, 1996)

Legend:
[1] = Partition coefficient (logP); format: physicochemical; conditions: octanol/water
In short: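 Micro shake-flask: buffered aqueous compound solution (pH 6.50) shaken with an equal volume of water-saturated 1-octanol at room temperature, 3 × 120 s. Centrifuged 14000g, 15 min. Aqueous phase analysed by RP-HPLC against the unshaken solution (methanol 30, 50 or 70 wt%, 1.0 mL/min, UV 254 nm). Run in duplicate, or quadruplicate if needed.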

[2] = HPLC capacity factor (logK); format: ADME
[3] = E1/2 for the half-wave potential at pH=7.0 in V57; format: ADME
[4] = Observed rate of hydrolysis (logKobs) (pH=4.0); format: ADME
In short: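 Hydrolysis followed by cyclic voltammetry at 20 °C in deaerated 0.1 M acetate buffers (pH 5.0–3.5) or 0.02 M NaH2PO4 (pH 3.5, 3.0), ionic strength 0.1 M (NaNO3). Decrease of the parent cathodic peak tracked over time. Pseudo-first-order kobs from linear regression of log concentration versus time.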

[5] = Electrochemically observed pKa (pKred) of aziridines; format: physicochemical; conditions: read-out: pKred
B16 = test: log 1/D125 or the dose (mmol/kg) to give 125%T/C ratio (B16) in vivo; format: functional, Mus musculus
Fungi = test: log 1/MIC for fungi in mmol/L; format: functional
L1210 [6] = test: log 1/D125 for the dose (mmol/kg) to give 125%T/C ratio (L1210) in vivo; format: functional, Mus musculus
L1210 [7] = test: log 1/ID75 for the in vitro clonogenic L1210 assay with ID75 in umol/L; format: functional, Mus musculus
[8] = log KGSH for the rate k of glutathione (GSH) consumption in 1/s; format: functional
[9] = log 1/LD50 for LD50 (mmol/kg); format: ADME
[10] = log 1/anion production.; format: functional
Nucleic Acid = test: DNA cross link ratio at pH=5.0 and 50 umol/L compound; format: functional

| Structure (SMILES) | Log K [2] | E 1/2 [3] | Log Kobs [4] | pKa [5] | Log 1/MIC (mM L-1) (Fungi) | Log 1/ID75 (uM L-1) (L1210 [7]) | Log 1/LD50 (mM kg-1) [9] | Log 1/conc (mM min-1 L-1) [10] | further results |
| --- | --- | --- | --- | --- | --- | --- | --- | --- | --- |
| O=C1/C(=N/CCO)C=C(O)c2ccccc21 | -0.005 | – | – | – | – | – | – | – | logP [1]: 1.23 |
| O=C1C=C(N2CC2)C(=O)C(N2CC2)=C1N1CC1 [TRIAZIQUONE] | – | -0.171 | -2.85 | 8 | 1.06 | 2.72 | 2.66 | 1.32 | logP [1]: 0.13; Log 1/D125 (mM kg-1) (B16): 3.8; Log 1/D125 (L1210) (mM kg-1) (L1210 [6]): 3.52; Log k GSH (s-1) [8]: -3.14 |
| O=C1C=CC(=O)C=C1 [BENZOQUINONE] | -0.466 | – | – | – | – | – | – | – | – |
| CN(C)C1=CC(=O)C(N(C)C)=CC1=O | -0.004 | – | – | – | – | – | – | – | – |
| NC1=C(N2CC2)C(=O)C(N)=C(N2CC2)C1=O | – | – | – | – | – | 1.16 | – | – | – |
| CC1=CC(=O)C=C(C)C1=O | 0.136 | – | – | – | – | – | – | – | – |
| O=C1C=CC(=O)c2ccccc21 [NAPHTHOQUINONE] | 0.299 | – | – | – | – | – | – | – | – |
| NC(=O)OCCC1=C(N2CC2)C(=O)C(Br)=C(N2CC2)C1=O | – | -0.201 | -4.49 | 8.9 | 0.25 | 2.45 | 1.05 | 2.48 | Log 1/D125 (mM kg-1) (B16): 2.68; Log 1/D125 (L1210) (mM kg-1) (L1210 [6]): 2; Log k GSH (s-1) [8]: -3.6 |
| O=C1C(F)=C(N2CC2)C(=O)C(N2CC2)=C1N1CC1 | – | -0.171 | -3.75 | 7.8 | 1.79 | 2.32 | 1.62 | 1.72 | DNA cross-link ratio (Nucleic Acid): 0.17; Log 1/D125 (L1210) (mM kg-1) (L1210 [6]): 1.95; Log k GSH (s-1) [8]: -2.24 |
| O=C1C=C(N2CCCC2)C(=O)c2ccccc21 | 0.736 | – | – | – | – | – | – | – | – |
| CC1CN1C1=C(F)C(=O)C(N2CC2C)=C(F)C1=O (stereo unspecified) | 0.444 | -0.093 | – | 7.9 | 1.5 | 1.49 | 1.5 | 1.77 | – |
| CC1CN1C1=CC(=O)c2ccccc2C1=O (stereo unspecified) | 0.611 | – | – | – | – | – | – | – | – |
| CC1CN1C1=CC(=O)C(N2CC2C)=CC1=O (stereo unspecified) | 0.152 | -0.115 | -1.55 | 8.1 | 0.44 | 1.03 | 1.16 | 1.75 | Log 1/D125 (mM kg-1) (B16): 2.12; Log 1/D125 (L1210) (mM kg-1) (L1210 [6]): 1.64 |
| CC1=C(N2CC2)C(=O)C(Br)=C(N2CC2)C1=O | 0.279 | -0.185 | -4.45 | 8.7 | 1.45 | 2.76 | 1.44 | 2.45 | Log 1/D125 (mM kg-1) (B16): 2.09 |
| CC1CN1C1=C(N2CCCC2)C(=O)C(N2CC2C)=C(N2CCCC2)C1=O (stereo unspecified) | – | -0.303 | – | 11.1 | – | – | – | – | – |
| O=C1C=C(N2CCCC2)C(=O)C=C1N1CCCC1 | 0.587 | -0.439 | – | – | -0.38 | -1.61 | – | – | – |
| CCC1=C(N2CC2)C(=O)C(C)=C(N2CC2)C1=O | 0.291 | -0.227 | -3.59 | 8.7 | 0.77 | – | 1.46 | 0.87 | Log 1/D125 (mM kg-1) (B16): 3.25; DNA cross-link ratio (Nucleic Acid): 0.23; Log k GSH (s-1) [8]: -5 |
| CC1=C(N2CC2C)C(=O)C(C)=C(N2CC2C)C1=O (stereo unspecified) | – | -0.187 | -2.61 | 8.6 | – | – | 1.4 | – | Log 1/D125 (mM kg-1) (B16): 2.27; Log 1/D125 (L1210) (mM kg-1) (L1210 [6]): 1.47 |
| CN(CCO)C1=C(N2CC2)C(=O)C(N(C)CCO)=C(N2CC2)C1=O | – | -0.225 | – | 9.7 | – | 0.09 | – | – | – |
| CC1=C(C)C(=O)C(N2CCCC2)=CC1=O | – | -0.303 | – | – | -0.3 | -1.7 | – | – | – |
| O=C1C(F)=C(N2CC2)C(=O)C(F)=C1N1CC1 | – | -0.087 | -4.03 | 7.2 | 1.75 | – | – | 1.72 | Log k GSH (s-1) [8]: -2.21 |
| CN(C)C1=CC(=O)c2ccccc2C1=O | 0.591 | – | – | – | – | – | – | – | – |
| COC1=C(N2CC2)C(=O)C(OC)=C(N2CC2)C1=O | – | -0.179 | -3.26 | 8 | – | 0.15 | – | – | Log 1/D125 (mM kg-1) (B16): 3.53; Log 1/D125 (L1210) (mM kg-1) (L1210 [6]): 2.38 |
| O=C1C(N2CC2)=C(N2CC2)C(=O)C(N2CC2)=C1N1CC1 | – | -0.245 | -3.7 | 7.7 | 0.95 | 0.9 | – | – | – |
| O=C1C=C(N2CC2)C(=O)c2ccccc21 | 0.346 | – | – | – | – | – | – | – | – |
| CC1=C(N2C(C)C2C)C(=O)C(Br)=C(N2C(C)C2C)C1=O (stereo unspecified) | – | – | -1.15 | – | – | – | 0.63 | – | Log 1/D125 (L1210) (mM kg-1) (L1210 [6]): 0.69 |
